This note sets out measurements from ChEMBL document CHEMBL1124867, “Synthesis and antiviral activity of monofluoro and difluoro analogues of pyrimidine deoxyribonucleosides against human immunodeficiency virus (HIV-1)” (J Med Chem, 1990).

Test [1] has as its system C8166. The experiment in a line: Concentration of compound that inhibits incorporation of radiolabeled amino acids by 50 %. The format is functional. The note with it: Homo sapiens, read-out: CD50 (the source's name). In outline:
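C8166 cells (2 × 10⁵) exposed to compound at various concentrations for 3 days, washed, then given ¹⁴C protein hydrolysate for a further 24 h. Cells harvested and washed, ¹⁴C incorporation counted by scintillation, radioactivity plotted against concentration; CD50 = concentration inhibiting label incorporation by 50%.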

Test [2] concerns C8166. The experiment in a line: Antiviral activity against HIV-1 (RF strain) in C8166 cells. The format is functional, cell-based. The settings on record: Homo sapiens. The method, boiled down:
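HIV-1 RF strain in C8166 cells, 3-day incubation with compound at various concentrations (highest tested 100 μM). Virus in culture medium quantified by p24 antigen-capture ELISA (primary antiserum against p24, horseradish peroxidase detection), colour read spectrophotometrically and plotted against concentration; IC50 = concentration reducing virus levels by 50%.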

With `Cc1cn([C@@H]2O[C@H](CO)C=C2F)c(=O)[nH]c1=O`, the CC50 in test [1] was above 1000 µM. The IC50 in test [2] was 100 µM. For `Nc1ccn([C@@H]2O[C@H](CO)C[C@@H]2F)c(=O)n1`, the CC50 in test [1] is 500 µM. In test [2], this compound came in with an IC50 of 0.7 µM. As to `Nc1ccn([C@@H]2O[C@H](CO)C=C2F)c(=O)n1`, the CC50 in test [1] was 30 µM. Moreover, 10 µM corresponded to half-maximal inhibition in test [2] (IC50). In turn, `O=c1ccn(C2OC(CO)C=C2F)c(=O)[nH]1` (configuration not stated) returned an IC50 in test [2] above 100 µM.

`Nc1ccn(C2OC(CO)CC2F)c(=O)n1` (configuration not stated) showed an IC50 in test [2] above 100 µM. Regarding `O=c1ccn(C2OC(CO)C(F)C2F)c(=O)[nH]1` (configuration not stated), in test [2], the IC50 is above 100 µM.

`Nc1nc(=O)n(C2OC(CO)CC2F)cc1F` (configuration not stated) returned an IC50 in test [2] above 100 µM.

Turning to `O=c1ccn(C2OC(CO)CC2F)c(=O)[nH]1` (configuration not stated), in test [2], the half-inhibitory concentration (IC50) was above 100 µM. On to `Nc1ccn(C2OC(CO)C(F)C2F)c(=O)n1` (configuration not stated), for which the CC50 in test [1] is above 100 µM. For the same compound, the IC50 in test [2] came out at 10 µM. On the same counts, the results for `Nc1ccn([C@H]2CC[C@@H](CO)O2)c(=O)n1` [ZALCITABINE] are 1000 µM and 0.125 µM. As for `Cc1cn([C@H]2C[C@H](N=[N+]=[N-])[C@@H](CO)O2)c(=O)[nH]c1=O` [ZIDOVUDINE], the CC50 in test [1] was above 1000 µM. For the same compound, inhibition in test [2] was half-maximal at 0.0085 µM (IC50).

As a reminder, the IC50 is the point on the concentration scale where inhibition reaches its midpoint.
